Laboratory results reported in ChEMBL document CHEMBL1240484, “New 4H-chromen-4-one and 2H-chromene derivatives as anti-picornavirus capsid-binders” (Bioorg Med Chem, 2010).
Calls of active or inactive are those of the source. The rule behind the calls is not given here.

Columns and labels:
[1] = Cytotoxicity against human HeLa cells after 3 days by XTT assay; assay type: cell-based; details: read-out: TC50
Method in brief: (§1)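 HeLa cells seeded at 2 × 10³ per well with twofold compound dilutions from the maximum soluble concentration, quadruplicate wells, 37 °C in 5% CO2 for 3 days until controls were confluent. Morphology also scored microscopically. MNTC is the highest dose with no toxicity or growth reduction.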

[2] = Cytotoxicity against human HeLa cells assessed as maximum non-cytotoxic concentration after 3 days by XTT assay; assay type: cell-based
Method in brief: as §1, with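 “confluent. XTT added (final 0.15 mg/mL) for 4 h, absorbance read at 492 nm with 690 nm reference.” for “confluent.”, “microscopically. […]” for “microscopically.”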

rhinovirus A1B [3] = assay: Antiviral activity against Human rhinovirus 1B infected in human HeLa cells after 3 days by plaque reduction assay; assay type: functional, organism-based
Method in brief: (§2)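 HeLa monolayers infected with ATCC HRV 14 or 1B at about 100 plaques per well, 1 h adsorption at 33 °C. Inoculum removed, then plaque overlay with fourfold drug dilutions from the MNTC. Three days at 33 °C, neutral red (0.2 mg/mL, PBS pH 7.4) staining and plaque count, triplicate wells. IC50 from log dose vs % reduction relative to mock-treated control. Otherwise % inhibition at MNTC is reported.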

[4] = Therapeutic index, ratio of TC50 for human HeLa cells to IC50 for HRV 1B; assay type: cell-based; details: read-out: TI
Method in brief: (§3)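 Therapeutic index calculated as TC50 for HeLa cells (XTT, 3 days) divided by IC50 for plaque reduction of HRV 14 or HRV 1B in HeLa cells.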

rhinovirus B14 = assay: Antiviral activity against Human rhinovirus 14 infected in human HeLa cells after 3 days by plaque reduction assay; assay type: functional, organism-based; method in brief: as §2
[5] = Therapeutic index, ratio of TC50 for human HeLa cells to IC50 for HRV 14; assay type: cell-based; details: read-out: TI; method in brief: as §3
[6] = Cytotoxicity against human Hep2 cells assessed as maximum non-cytotoxic concentration after 3 days by XTT assay; assay type: cell-based, HEp-2
Method in brief: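 Hep-2 cells grown in high-glucose DMEM, seeded at 2 × 10³ per well with twofold dilutions from the maximum soluble concentration, quadruplicate wells, 3 days at 37 °C in 5% CO2. XTT (final 0.15 mg/mL) for 4 h, read at 492/690 nm, plus microscopic scoring. MNTC is the highest dose causing no toxic effect or growth reduction.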

Enterovirus A71 [7] = assay: Antiviral activity against Human enterovirus 71 infected in human Hep2 cells after 2 days by plaque reduction assay; assay type: functional, organism-based
Method in brief: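 Inoculum removed, then plaque overlay with fourfold drug dilutions starting from the MNTC. Two days at 37 °C, neutral red (0.2 mg/mL in PBS pH 7.4) staining, plaques counted, triplicate wells. IC50 taken from log dose vs % plaque reduction.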

Enterovirus A71 [8] = assay: Antiviral activity against Human enterovirus 71 infected in human Hep2 cells at maximum non-cytotoxic concentration […] by plaque reduction assay; assay type: functional, HEp-2
rhinovirus A1B [9] = assay: Antiviral activity against Human rhinovirus 1B infected in human HeLa cells assessed as virus stabilization at 20 uM at 56 degC after 1 hr by plaque reduction assay (reference value: 3.5 x 10^7 PFU/ml); assay type: functional
Method in brief: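 HRV 1B held with or without 20 µM compound for 1 h at 33 °C, then heated 20 min at 56 °C (pH 7.2) and chilled on ice. Serial 10-fold dilution and plaque titration on HeLa monolayers.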

rhinovirus A1B [10] = assay: Antiviral activity against Human rhinovirus 1B infected in human HeLa cells assessed as inhibition of viral replication at 20 uM after 10 hrs by plaque reduction assay; assay type: functional; parameters: scale not given: the % may be the effect or the level left
Method in brief: (§4)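 One-step growth of HRV 1B in confluent HeLa cells, multiplicity of five, attachment 1 h at 4 °C, then three PBS washes (time 0). Compound at 20 µM present throughout, during adsorption only, or added or removed at 0.5, 1, 2 or 4 h p.i. Incubation at 33 °C to 10 h p.i., three freeze-thaw cycles, supernatant titred by plaque assay on HeLa cells.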

rhinovirus A1B [11] = assay: Antiviral activity against Human rhinovirus 1B infected in human HeLa cells assessed as reduction of viral yeild at 20 uM treated immediately after virus infection measured after 10 hrs by plaque reduction assay; assay type: functional; parameters: scale not given: the % may be the effect or the level left; method in brief: as §4
rhinovirus A1B [12] = assay: Antiviral activity against Human rhinovirus 1B infected in human HeLa cells assessed as reduction of viral yeild at 20 uM treated 30 mins after virus infection measured after 10 hrs by plaque reduction assay; assay type: functional; parameters: scale not given: the % may be the effect or the level left; method in brief: as §4
rhinovirus A1B [13] = assay: Antiviral activity against Human rhinovirus 1B infected in human HeLa cells assessed as reduction of viral yeild at 20 uM treated 1 hr after virus infection measured after 10 hrs by plaque reduction assay; assay type: functional; parameters: scale not given: the % may be the effect or the level left; method in brief: as §4
rhinovirus A1B [14] = assay: Antiviral activity against Human rhinovirus 1B infected in human HeLa cells assessed as reduction of viral yeild at 20 uM treated 2 to 4 hrs after virus infection measured after 10 hrs by plaque reduction assay; assay type: functional, organism-based; method in brief: as §4
rhinovirus A1B [15] = assay: Antiviral activity against Human rhinovirus 1B infected in human HeLa cells assessed as reduction of viral yeild at 20 uM after 1 hr by plaque reduction assay; assay type: functional; parameters: scale not given: the % may be the effect or the level left
rhinovirus A1B [16] = assay: Antiviral activity against Human rhinovirus 1B infected in human HeLa cells assessed as reduction of viral yeild at 20 uM treated 1 hr before infection measured after 10 hrs by plaque reduction assay; assay type: functional, organism-based; method in brief: as §4
rhinovirus A1B [17] = assay: Antiviral activity against Human rhinovirus 1B infected in human HeLa cells assessed as reduction of viral yeild at 20 uM treated immediately after virus infection measured 30 mins after washout by plaque reduction assay; assay type: functional; parameters: scale not given: the % may be the effect or the level left; method in brief: as §4
rhinovirus A1B [18] = assay: Antiviral activity against Human rhinovirus 1B infected in human HeLa cells assessed as reduction of viral yeild at 20 uM treated immediately after virus infection measured >1 hr after washout by plaque reduction assay; assay type: functional, organism-based; method in brief: as §4
rhinovirus A1B [19] = assay: Antiviral activity against Human rhinovirus 1B infected in human HeLa cells assessed as virus inactivation at 20 uM at 33 degC after 1 hr by plaque reduction assay (reference value: 2.86 x 10^7 PFU/ml)

## C1=C(/C=C/c2ccccc2)COc2ccccc21
[1]
  CC50 at 72 h: 50000 nM
[2]
  MNTC at 72 h: 25 µM
Rhinovirus A1B [3]
  Activity: Dose-dependent effect
Rhinovirus A1B [3]; Rhinovirus A, 72 h
  IC50: 200 nM
[4]
  selectivity ratio: 250
Rhinovirus B14
  Activity: Dose-dependent effect
Rhinovirus B14; Rhinovirus B, 72 h
  IC50: 1380 nM
[5]
  selectivity ratio: 36.2
[6]
  MNTC at 72 h: 12.5 µM
Enterovirus A71 [7]; Enterovirus A, HEp-2, 48 h
  IC50: > 12500 nM
Enterovirus A71 [7]; HEp-2
  Activity: Dose-dependent effect
Enterovirus A71 [8]
  inhibition (INH): 36.1%
Rhinovirus A1B [9]
  log10PFU/ml: 2.1
Rhinovirus A1B [10]
  Activity: 92%
Rhinovirus A1B [11]
  Activity: 91.4%
Rhinovirus A1B [12]
  Activity: 90%
Rhinovirus A1B [13]
  Activity: 7.7%
Rhinovirus A1B [14]
  Activity: inactive
Rhinovirus A1B [15]
  Activity: 91.7%
Rhinovirus A1B [16]
  Activity: inactive
Rhinovirus A1B [17]
  Activity: 91.8%
Rhinovirus A1B [18]
  Activity: Active
Rhinovirus A1B [19]
  PFU/ml: 26600000
